# Bioassay records as filed in PubChem.
# SR-BI DiI-HDL act – activators of SR-BI mediated DiI-HDL uptake, primary screen, ldlA[mSR-BI] CHO cells, DiI fluorescence. AID 504775, 2011. activation, % at 12.5 µM. 3 h; 100 = double the neutral-control signal. 320,000 tested, 0.096% active;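 active = mean replicate activation of at least 60% and every replicate at or above 60%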;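 also: 0% = median plate neutral-control signal and 100% = twice that signal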
#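 Material – SR-BI-overexpressing, LDLR-lacking CHO cells · Medium – BSA-supplemented, HEPES-buffered Ham's F12, pH 7.4 · Doses – single concentration · Times – compound with DiI-HDL co-incubation, 3 h at 37 °C · Measured by – bottom-read fluorescence, 550/595 nm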
# TAG inh – inhibitors of triacylglycerol accumulation, primary screen, cell-based, uHTS, fluorescence, H9c2 | H9c2 cells, Nile Red lipid (TAG) fluorescence; cells loaded with 200 µM oleic acid | inhibition, % at 12.5 µM | 230,000 tested, 0.66% active | AID 651582, 2012;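 active = pattern-corrected inhibition of lipid staining of at least 50% with the nuclear-stain viability signal not falling by more than 50%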;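 also: 0% = DMSO wells and 100% = triacsin C control wells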
# Bfl-1 A1 inh – caspase 3/7 activation in MEF A1-2A-BIM cells, primary screen, A1 inhibitor project, cell-based, luminescence, HTS. Caspase-Glo 3/7 luminescence, 3 h; percent of clofoctol response, vehicle zero. 330,000 tested, 0.066% active. caspase activation, % (no concentration beside the values). AID 2462, 2010;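 active = over half of replicate activation scores above 10%, or exactly half above 10 with the replicate mean above 10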
# SR-BI HDL uptake – inhibitors of SR-BI mediated HDL lipid uptake, primary screen, ldlA[mSR-BI] cells, fluorescence, single point; ldlA[mSR-BI] CHO cells, DiI-HDL uptake fluorescence, 3 h; 320,000 tested, 0.96% active; Scavenger receptor class B member 1 (Mus musculus), Q61009; inhibition, % at 12.5 µM;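 active = mean replicate inhibition of at least 70% and a set share of replicates each scoring 70 or more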;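 also: 0% = median of neutral control wells and 100% = median of positive control wells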
# Vif imaging – HIV Vif self-association inhibitors, primary screen, imaging, HEK293T, single point; HEK293T cells, Vif self-association by quenched fluorescence, 24 h; inhibition, % at 7.49 µM; 340,000 tested, 0.35% active; in the data active = inhibition above about 50%, passing the limit was not always enough
# H9c2 TAG conf – triacylglycerol accumulation inhibitors, retest, confirmation, cell-based, single concentration, Nile Red fluorescence, H9c2 | shares compounds with TAG inh | H9c2 lipid accumulation; cells loaded with 200 µM oleic acid | inhibition, % at 12.5 µM | 990 tested, 71% active | AID 651629, 2012;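 active = mean inhibition across replicates of 40% or more; inactive = mean inhibition below 40%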;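 also: plate controls were DMSO only wells for no effect and Triacsin C treated wells for full effect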
# Starred values were filed as active, the others as inactive; · = not tested or not shown. In the library only some 1.6% were active in any assay of this set; here they are far more common.
SMILES,SR-BI DiI-HDL act,TAG inh,Bfl-1 A1 inh,SR-BI HDL uptake,Vif imaging,H9c2 TAG conf
CN1CCN(c2ccc([N+](=O)[O-])c3no[n+]([O-])c23)CC1,22,·,3,-22,-1,·
COC(=O)C1=C(c2ccc(OCc3ccccc3)cc2)C[C@@H]2CC[C@H]1N2C(=O)NCc1ccc(C(C)(C)C)cc1,·,70*,·,·,0,75*
CN1CSC(=S)N(C)C1,34,64*,0,-34,-1,64*
COc1ccc(C2=CC(c3ccc4c(c3)OCO4)c3c(c4ccccc4oc3=O)O2)cc1OC (stereo unspecified),-19,61*,·,19,5,60*
CC(C)(O)/C=C/C(=O)C(C)(O)C1C(O)CC2(C)C3CC=C4C(C=C(O)C(=O)C4(C)C)C3(C)C(=O)CC12C (stereo unspecified),10,8,·,-10,-4,·
COc1ccc2[nH]c(C)c(CCNCc3cn(C)c4ccccc34)c2c1,-7,56*,0,7,-5,46*
CCCCCCC(C)(C)c1ccc([C@@H]2C[C@H](O)CC[C@H]2CCCO)c(O)c1,3,106*,0,-3,-3,116*
CC(=O)O[C@@H]1/C=C/[C@](C)(O)C[C@@H](C)C/C=C/[C@H]2[C@H](O)C(C)=C(C)[C@H]3[C@H](Cc4ccccc4)NC(=O)[C@@]123,·,·,0,·,·,·
N=C1c2ccccc2CN1NC(=O)c1ccc(Cl)cc1,23,·,0,-23,4,·
COC(=O)C1=C(c2ccc(OCc3ccccc3)cc2)C[C@@H]2CC[C@H]1N2C(=O)NCc1ccccc1,-28,-13,3,28,1,·
